M1 ag = activates human CHRM1 receptor. P11229. CHO-K1 hM1, Fluo-8 calcium fluorescence, agonist mode; 0% DMSO, 100% acetylcholine EC100. activation, % at 3 µM. 360,000 tested, 0.33% active;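 active = activation above the run's mean compound activation plus 3 SD, cut at about 16% in these data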;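 note: peak over basal fluorescence ratio within a 140 s kinetic read after compound addition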
Target sequence (P11229 whole entry, looked up): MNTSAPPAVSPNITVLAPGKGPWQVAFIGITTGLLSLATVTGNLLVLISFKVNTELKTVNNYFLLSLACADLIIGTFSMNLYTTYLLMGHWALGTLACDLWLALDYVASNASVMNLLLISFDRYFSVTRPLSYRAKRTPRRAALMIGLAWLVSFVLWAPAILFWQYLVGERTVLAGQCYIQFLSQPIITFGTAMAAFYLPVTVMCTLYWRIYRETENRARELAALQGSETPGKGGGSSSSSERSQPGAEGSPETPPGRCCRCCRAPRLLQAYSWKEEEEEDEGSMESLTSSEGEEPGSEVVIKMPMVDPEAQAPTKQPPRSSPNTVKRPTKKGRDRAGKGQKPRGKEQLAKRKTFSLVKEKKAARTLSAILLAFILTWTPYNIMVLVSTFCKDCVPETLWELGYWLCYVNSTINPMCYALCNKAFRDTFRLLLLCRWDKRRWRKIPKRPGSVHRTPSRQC
M5 antag = blocks acetylcholine activation of human M5 receptor; 360,000 tested, 0.59% active; inhibition, % at 3 µM; CHO-hM5 cells, Fluo-8 calcium fluorescence, ACh EC80;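 active = inhibition above a per-plate cutoff, the mean of that plate's test compounds plus 3 SD, cut at about 27% in these data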;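 note: 0% = acetylcholine EC80 with DMSO and 100% = DMSO without agonist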
CHRM5 agonist = CHRM5 agonism in calcium assay. AID 624037. CHO-K1 hM5 cells, Fluo-8 calcium fluorescence; 0% DMSO wells, 100% maximal acetylcholine response. activation, % at 3 µM. P08912. 360,000 tested, 0.19% active;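 active = activation above the run's mean over test compounds plus 3 SD, cut at about 23% in these data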;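 note: signal is peak over basal fluorescence ratio across the kinetic read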
CHRM1 PAM = human CHRM1 positive allosteric modulation; CHO-K1 hM1, Fluo-8 calcium fluorescence, ACh EC20; 0% = ACh EC20, 100% = maximal ACh; 360,000 tested, 0.088% active; P11229; AID 588819; activation, % at 3 µM; in the data active = activation above about 19%, passing the limit was not always enough
CHRM5 PAM = potentiates acetylcholine response at human M5 receptor; P08912; CHO-K1 hM5, Fluo-8 calcium, ACh EC20 PAM; 0% = ACh EC20, 100% = ACh EC100; activation, % at 3 µM; 360,000 tested, 0.3% active; AID 624038;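 active = activation above the run cutoff, the mean activation of all test compounds plus 3 SD, cut at about 18% in these data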
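System: CHO-K1 hM5 cells. Reagent: acetylcholine, EC20 level. Compound dosing: single dose, 3 µM nominal final test concentration. Timing: Post-acetylcholine fluorescence recording 140 s. Detection: Fluo-8 calcium fluorescence. Read-out: % activation, ACh-normalized. Benchmarks: ACh EC20 and EC100 wells. Repeats: singlicate, one well per test compound.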
CHRM1 antagonist = antagonists of human M1 muscarinic receptor. P11229. CHO-K1 hM1, Fluo-8 calcium fluorescence, ACh EC80 antagonist. inhibition, % at 3 µM. 360,000 tested, 1.3% active. AID 588852;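 active = percent inhibition above its own plate's cutoff, namely the mean of that plate's compound wells plus 3 SD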;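 note: peak over basal fluorescence ratio during 140 s after agonist addition; 0% = ACh EC80 plus DMSO and 100% = DMSO alone without agonist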
Starred values were filed as active, the others as inactive; . = not tested or not shown. Only some compounds are listed: those with a hit (about 2% of all), similar ones and a draw of the others.

SMILES	M1 ag	M5 antag	CHRM5 agonist	CHRM1 PAM	CHRM5 PAM	CHRM1 antagonist
CCN(/C=N/c1sc2c(c1C#N)CC(C)(C)NC2(C)C)CC	-11	-7	3	4	-2	3
CCOC(=O)CN1CC(C)(C)N(CC(=O)OCC)CC1(C)C	-2	22	-4	-6	-15	8
CCOC(=O)C1CCCN(C/C=C/c2ccccc2[N+](=O)[O-])C1 (centres undefined)	-7	2	-13	-16	-3	28*
Cc1ccc(NC(=O)c2cc(S(=O)(=O)N3CCCCC3)c[nH]2)cc1Cl	0	1	2	3	-4	-5
CCCCNC(=O)c1nc(C2CCN(S(=O)(=O)c3ccc(OC(F)(F)F)cc3)CC2)oc1-c1ccccc1	.	-1	0	.	6	.
O=S(=O)(c1ccccc1)N1CCC(n2nnc3cc(F)ccc32)CC1	-5	10	-1	0	-4	4
COc1ccc(NC(=O)Nc2ccc3c(c2)N(C)C(=O)CS3)cc1Cl	3	31*	9	-10	-24	23
CCOc1ccc(CCN2C(=O)C(=O)N([C@@H](CC(C)C)CN3CCC[C@H]3CN3C(=O)C(=O)NC[C@@H]3CC(C)C)C[C@@H]2Cc2ccc(O)cc2)cc1	.	-3	3	.	7	.
Cc1ccc(C(=O)N/C(=C\c2ccco2)C(=O)NCCN2CCCCC2)cc1C	-6	15	-3	6	-1	-3
OC(COC(c1ccccc1)c1ccccc1)CN1CCOCC1 (centres undefined)	-11	-6	-8	1	8	-4
O=C(Cc1cccs1)Nc1cccc(-c2nc3cc4ccccc4cc3[nH]2)c1	-8	27*	-2	-14	-18	23
CCOC(=O)C1CCN(C(=O)CCC(=O)NCCc2ccc(Cl)cc2)CC1	-2	0	-1	12	-1	-16
O=C(CSc1nc2ccccc2s1)N1c2ccccc2Sc2ccc(C(F)(F)F)cc21	-3	9	-5	0	-17	1
O=C(NC1CCCC1)c1ccc2c(c1)N(Cc1ccccc1)CCS2	-5	-15	-1	-1	18*	2
S=c1[nH]nc(CN2CCCC2)n1Cc1ccccc1	-7	9	-18	-23	-7	44*
O=C(/C=C/[C@H]1O[C@@H](n2cnc3c(NC(=O)c4ccccc4)ncnc32)[C@H](O)[C@@H]1O)NCC1CCCCC1	-9	-5	3	0	-2	4
C=CCn1c(SCC(=O)NCCc2ccccc2)nnc1C1CC1	-3	17	-2	2	-17	-1
COCCN(Cc1ccc(C)cc1)C(=O)[C@H]1O[C@@H](n2ccc(N)nc2=O)[C@H](O)[C@@H]1O	-1	4	0	11	2	-7
CCOC(=O)CN1C(=O)Nc2ccc(Br)cc2C1c1ccccc1 (centres undefined)	-6	8	-5	-22	-23	50*
O=C(Nc1ccc(F)c(Cl)c1)c1cc(C2CCCCN2C(=O)CCc2ccccc2)on1 (centres undefined)	-3	0	1	-9	-3	8
Cc1ccc(C2(c3noc(CN(C)Cc4ccccn4)n3)CCCC2)cc1	-7	10	-9	-23	-17	38*
COC(=O)c1ccc(OCC(=O)c2ccccc2)cc1	-3	0	-5	-8	-7	12
CCn1c(SCC(=O)N(C)c2c(N)n(Cc3ccccc3)c(=O)[nH]c2=O)nnc1-c1cccs1	-3	-3	1	1	2	-2
CCCCOc1ccc(C(O)(CCN2CCOCC2)c2ccccc2)cc1 (centres undefined)	-10	5	-6	-17	-5	15
O=[N+]([O-])c1ccccc1/C=C/CN1CCCCC1	-8	-17	-11	-21	-4	45*
SMILES	M1 ag	M5 antag	CHRM5 agonist	CHRM1 PAM	CHRM5 PAM	CHRM1 antagonist
O=C(NCCCN1CCC(Cc2ccccc2)CC1)c1ccc(CS(=O)c2ccccc2Cl)o1 (centres undefined)	-7	23	-2	-24	-19	50*
Cc1ccccc1CN1C(=O)CSCC1(C)C(=O)NC(C)C (centres undefined)	.	-8	2	.	8	.
COc1ccc(CCn2c(C(C)C)nc3c(c(=O)c4ccccc4n3C)c2=O)cc1	-10	12	-4	-31	-12	39*
Nc1nc(NCCCN2CCOCC2)nc(NCc2ccccc2)c1[N+](=O)[O-]	-6	-13	11	-27	5	66*
COC(=O)c1sc(N)nc1CCNC(=O)OC(C)(C)C	.	0	3	.	4	.
CCOC(=O)Nc1ccc2c(c1)N(C(=O)CN(C)C)c1ccccc1S2	-8	6	-3	-15	-17	7
COc1ccccc1OCC(=O)Nc1cccc(-c2nnc(-c3ccco3)o2)c1	-5	12	-1	-22	-16	24*
CC(=O)N(CCCCl)C(C#N)c1ccccc1 (centres undefined)	51*	2	20	-32	-10	25
O=C(Nc1ccccc1)c1cc(C2CCCCN2S(=O)(=O)Cc2cccc(C(F)(F)F)c2)on1 (centres undefined)	-5	7	-1	-7	-8	4
CCOC(=O)Nc1ccc2c(c1)N(C(=O)CN1CCN(C)CC1)c1ccccc1S2	-7	20	-12	-21	-18	75*
Cc1c(C(=O)N2CCN(c3ccccc3)CC2)oc2c1C(=O)CC(C)(C)C2	0	9	2	-15	-9	30*
O=C1CSC(=S)N1N=Cc1c(F)cccc1Cl	-1	2	1	2	-3	-4
COc1cc(/C=C/C(=O)OCC(=O)Nc2ccc([N+](=O)[O-])cc2)ccc1O	25*	5	38*	-6	-18	5
O=C1[C@@H](Oc2ccccc2)[C@@H](c2cnc3ccccc3c2)N1c1ccccc1	-10	-11	-2	-20	-6	30*
C=CCn1c(SCC(=O)Nc2cccnc2Cl)nnc1-c1ccc(Cl)cc1	-4	28*	8	-3	26*	6
O=C1C(=C2CCCCC2)SC(=S)N1Cc1ccco1	-6	-1	-9	-20	2	29*
Cc1c2cnn(CC(=O)NCCCN3CCCCC3C)c(=O)c2c(C)n1Cc1ccccc1 (centres undefined)	-6	4	-2	-10	-5	5
